Bioassay records as filed in PubChem BioAssay.
An excerpt weighted towards active compounds, which were near 2% of everything screened.
TWEAK Fn14 block = inhibitors of TWEAK-Fn14 interaction signaling; TWEAK-stimulated Fn14 reporter cells, luciferase luminescence, 8 h; inhibition, % at 10 µM; actives 2% (n = 360,000); in the data active = inhibition above about 50%
Xi reactivation = X-chromosome reactivation activator | actives 0.055% (n = 360,000) | activation, % at 7.58 µM | XiGFP mouse fibroblasts, % GFP-positive cells imaging, 3 d; cells co-treated with 5-aza-dC sensitizer; scaled so ellipticine positive control = 100% | AID 743238;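 active = mean normalized replicate activation at least 10% and every replicate at or above 10%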
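System: 68-5-11 XiGFP fibroblast line | Buffer or medium: DMEM containing 5-aza-dC | Compound: Single point | Times: Compounds 3 days, fix/stain 15 min at room temperature | Benchmarks: Positive control ellipticine, 6 µM final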
LGR2 antag = Drosophila LGR2 receptor signaling inhibition | actives 0.35% (n = 380,000) | HEK293 LGR2, CRE-luciferase, bursicon-stimulated, 4 h | inhibition, % at 9.99 µM;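 active = drop in luminescence signal, shown as inhibition above about 50% in the replicate tests, limit read from the data, passing the limit was not always enough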;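 note: agonist challenge used bursicon conditioned medium at about half maximal strength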
TROY signal inh = blocks TROY-dependent signaling in reporter cells. Q293 LMP1-TROYcd NF-kB luciferase reporter, 4 h. inhibition, % at 10 µM. actives 0.98% (n = 360,000). AID 1347056;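 active = compounds whose plate-normalised and pattern-corrected inhibition of the luciferase reporter signal at the single screening dose is 50% or more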
CaV13 ICDI inh = Disruptors of the CACNA1D IQ motif to Ca2+-dependent inactivation inhibitor domain association, primary screening, Förster resonance energy transfer in intact living …; inhibition, % at 12.3 µM; HEK cells, CFP/YFP FRET ICDI-IQ, plate reader, 10 min; percent FRET-ratio fall versus neutral wells; actives 0.098% (n = 340,000);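 active = mean replicate inhibition of at least 30% and at least 1% of replicates passing that level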
Hits are given with their value; n = inactive; x = no result given; + = active, no number.

SMILES	TWEAK Fn14 block	Xi reactivation	LGR2 antag	TROY signal inh	CaV13 ICDI inh
COc1ccc2nc3c(cc2c1)c(NC(=O)c1cccs1)nn3CC(C)C	51	x	x	n	56
O=C(Cc1ccc(F)cc1)Nc1nc(-c2ccc(F)c(F)c2)cs1	n	n	n	75.0	n
Nc1ccc2oc(-c3ccccc3Cl)nc2c1	51	n	n	n	n
OCC1OC(n2cnc3c(NCc4ccccc4O)ncnc32)C(O)C1O (configuration not stated)	59	n	n	n	n
Nc1ccc(-c2nc3ccc(N)cc3o2)cc1	n	n	n	n	n
CC1=C(C(=O)Nc2ccccc2)C(c2ccncc2)C(C#N)=C(SCC(=O)NC2CC2)N1 (configuration not stated)	94.4	x	x	x	n
Cn1c(NCc2ccccc2)nc2cc(-c3ccccc3)sc2c1=O	n	n	n	n	n
COCC(=O)N(Cc1ccccc1)c1ccccn1	n	x	x	n	x
O=C(O)c1ccc(OCc2ccc(C(=O)O)o2)cc1	n	n	n	n	n
O=C(Nn1cnnc1)c1ccncc1	n	x	x	n	n
O=C1[C@@H](Oc2ccccc2)[C@@H](c2ccccc2)N1c1ccccc1	n	n	n	n	n
Cc1cc(COc2ccccc2O)on1	86	x	n	x	n
C[C@H](CO)N1C[C@H](C)[C@@H](CN(C)S(=O)(=O)c2ccccc2)Oc2ccc(NC(=O)NC3CCCCC3)cc2CC1=O	x	n	n	x	x
Cc1cc(=O)oc2cc(OCC(=O)Nc3nccs3)ccc12	n	n	n	n	n
C[C@H]1O[C@@H](O[C@H]2[C@@H](O)C[C@H](O[C@H]3[C@@H](O)C[C@H](O[C@H]4CC[C@@]5(C)[C@H](CC[C@@H]6[C@@H]5C[C@@H](O)[C@]5(C)[C@@H](C7=CC(=O)OC7)CC[C@]65O)C4)O[C@@H]3C)O[C@@H]2C)C[C@H](O)[C@@H]1O	69	n	84	53	n
CN(C)CCCN(C(=O)CCSc1ccccc1)c1nc2cc3c(cc2s1)OCO3	n	n	n	n	n
COc1cc(C(=O)Nc2cc(C)ccn2)ccc1OCC(=O)N1CCOCC1	93	n	n	n	x
COCCN(CCOC)c1ncnc2c1cnn2-c1ccccc1	n	n	n	n	n
Cc1ccc(S(=O)(=O)NCCc2cc3ccc(C)c(C)c3[nH]c2=O)cc1	n	n	n	n	n
Clc1ccccc1OCc1nc(-c2ccccn2)no1	n	x	x	n	n
COc1ccc2c3c(n(C)c2c1)[C@@H](CO)N(C(=O)c1ccccc1)CC31CCN(C(C)=O)CC1	x	n	n	x	x
COc1ccc(OC)c2c1C(=O)c1ccccc1C2=O	x	x	x	x	n
COc1ccc(/C=C2\SC(=S)N(CCC(=O)N3CCCCC3)C2=O)cc1	50	n	n	n	n
COC(=O)c1cc(Cl)c(NC(=O)c2cc3ccccc3o2)cc1OC	54	x	x	x	x
C[C@H](CO)N1C[C@H](C)[C@@H](CN(C)C(=O)c2ccc(F)cc2)Oc2ncc(/C=C/c3ccccc3)cc2C1=O	x	n	n	x	x
SMILES	TWEAK Fn14 block	Xi reactivation	LGR2 antag	TROY signal inh	CaV13 ICDI inh
CC(C)(Oc1ccc(Cl)cc1)C(=O)NC1=NN(c2ccccc2)C(=O)C1	n	n	n	55	n
Cc1cccc(S(=O)(=O)N2CCCCN3[C@H](CO)[C@H](c4ccc(C#C[C@@H](C)O)cc4)[C@@H]3C2)c1	x	n	n	x	x
Cc1ccc2c(Cl)cc(Cl)c(O)c2n1	101	n	n	n	n
CC(=O)Oc1ccc(CC(C(=O)O)N2C(=O)c3ccccc3C2=O)cc1 (configuration not stated)	n	n	n	n	n
CCN1/C(=C/c2sc(-c3ccccc3C)c[n+]2C)Sc2ccccc21	63.3	n	n	n	+
O=C(Nc1nncs1)C1COc2ccccc2O1 (configuration not stated)	n	x	x	n	n
Cc1nn(-c2ccccc2)c(Cl)c1CN(C(=O)CCl)c1cccc2ccccc12	77	n	n	n	n
